Laboratory results: ChEMBL document CHEMBL1149157, “Synthesis and structure-activity relationship of novel antitumoral platinum xanthate complexes” (J Med Chem, 2004)

What was measured:
Format in all cases: functional, cell-based, Homo sapiens
[1] = system: LXF-289 cell line; assay: Cytotoxic activity was determined in vitro in LXF-289 cell line culture at pH 6.8
Outline: (§1)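 Seeded at 2×10^6 cells/plate. Next day, switched to pH 6.8 medium (1.3 g NaHCO3/L, serum acidified with 1 N HCl) and equilibrated in 5% CO2. Exposed for 2 h at 37°C in quadruplicate to 50–0.8 µg/mL (1:2 series; acetone ≤5%), then given drug-free pH 7.4 medium until controls were confluent. Read by formaldehyde fixation and crystal violet at 550 nm. IC50 from dose–response curves, mean of four assays ± SD.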

[2] = system: Calu-6; assay: Cytotoxic activity was determined in vitro in Calu-6 cell line culture at pH 6.8; outline: as §1
[3] = system: SK-OV-3; assay: Cytotoxic activity was determined in vitro in SK-OV-3 cell line culture at pH 7.4
Outline: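 With 1×10^6 cells/plate seeded, medium was changed the next day to pH 7.4 (2.2 g NaHCO3/L) under 5% CO2. Cells were exposed 2 h at 37°C in quadruplicate to a 1:2 series of 50–0.8 µg/mL (acetone ≤5%), then given drug-free pH 7.4 medium until controls were confluent. Crystal violet read at 550 nm after formaldehyde fixation. IC50 from curves; mean of four assays ± SD.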

[4] = system: MCF7; assay: Cytotoxic activity was determined in vitro in MCF-7 cell line culture at pH 6.8
Outline: (§2)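 Cells at 2×10^6/plate were moved the next day into pH 6.8 medium (1.3 g NaHCO3/L; serum given 1 N HCl; 30 min 5% CO2). Treated 2 h at 37°C, quadruplicate, 50–0.8 µg/mL in 1:2 steps (acetone ≤5%), then grown in drug-free pH 7.4 medium to control confluence. Crystal violet stain eluted with ethanol/1% acetic acid before A550. IC50 from curves, mean of four assays ± SD.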

[5] = system: SK-MEL-25; assay: Cytotoxic activity was determined in vitro in SK-MEL-25 cell line culture at pH 7.4
Outline: (§3)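 Plated at 2×10^6 cells/plate. After one day, medium was replaced with pH 7.4 medium (2.2 g NaHCO3/L) and equilibrated under 5% CO2. Cells got 2 h at 37°C, in quadruplicate, of a 1:2 series 50–0.8 µg/mL (acetone ≤5%), then drug-free pH 7.4 medium for 24–96 h until controls were confluent. Fixed with 3% formaldehyde, stained with 1% crystal violet, A550. IC50 from dose–response curves; mean of four assays ± SD.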

[6] = system: SK-MEL-25; assay: Cytotoxic activity was determined in vitro in SK-MEL-25 cell line culture at pH 6.8; outline: as §1
[7] = system: MCF7; assay: Cytotoxic activity was determined in vitro in MCF-7 cell line culture at pH 7.4
Outline: (§4)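 Using pH 7.4 medium (2.2 g NaHCO3/L) on cells plated a day earlier at 2×10^6/plate, with equilibration in 5% CO2. Compounds were applied for 2 h at 37°C in quadruplicate at 50–0.8 µg/mL (1:2; acetone ≤5%), followed by drug-free pH 7.4 medium until controls were confluent. Fixed and stained with crystal violet, dye eluted with ethanol/1% acetic acid, read at 550 nm. IC50 from curves, mean of four ± SD.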

[8] = system: LXF-289 cell line; assay: Cytotoxic activity was determined in vitro in LXF-289 cell line culture at pH 7.4; outline: as §3
[9] = system: SK-OV-3; assay: Cytotoxic activity was determined in vitro in SK-OV-3 cell line culture at pH 6.8
Outline: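 SK-OV-3 seeded at 1×10^6 cells/plate. Next day, placed in pH 6.8 medium (1.3 g NaHCO3/L, HCl-treated serum, 5% CO2). Given 2 h at 37°C, in quadruplicate, of 50–0.8 µg/mL (1:2; acetone ≤5%), then drug-free pH 7.4 medium until controls were confluent. Formaldehyde-fixed and crystal violet-stained, A550. IC50 from dose–response curves, mean of four assays ± SD.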

[10] = system: Calu-6; assay: Cytotoxic activity was determined in vitro in Calu-6 cell line culture at pH 7.4; outline: as §3
[11] = system: KB; assay: Cytotoxic activity was determined in vitro in KB cell line culture at pH 7.4; outline: as §4
[12] = system: KB; assay: Cytotoxic activity was determined in vitro in KB cell line culture at pH 6.8; outline: as §2

Substance	IC50 [1] [µM]	IC50 [2] [µM]	IC50 [3] [µM]	IC50 [4] [µM]	IC50 [5] [µM]	IC50 [6] [µM]	IC50 [7] [µM]	IC50 [8] [µM]	IC50 [9] [µM]	IC50 [10] [µM]	IC50 [11] [µM]	IC50 [12] [µM]
2,6-bis(hexyloxy)-1,3,5,7-tetrathia-4-platinaspiro[3.3]heptane	> 91	23	130	44	70	37	47	> 91	102	37	> 91	64
2,6-bis(2-methylbutoxy)-1,3,5,7-tetrathia-4-platinaspiro[3.3]heptane	19	9	35	19	32	17	27	44	23	19	39	31
2,6-bis(3-methylbutoxy)-1,3,5,7-tetrathia-4-platinaspiro[3.3]heptane	23	6	21	23	35	20	40	71	24	21	19	35
2,6-bis({tricyclo[5.2.2.0^{2,6}]undecan-8-yloxy})-1,3,5,7-tetrathia-4-platinaspiro[3.3]heptane	> 38	8	> 38	32	> 38	> 38	> 38	> 38	> 38	18	> 77	> 77
CISPLATIN	113	16	90	108	90	78	160	83	64	25	52	55
2,6-bis(2,2-dimethyl-3-phenylpropoxy)-1,3,5,7-tetrathia-4-platinaspiro[3.3]heptane	> 50	10	> 50	> 50	> 50	> 50	> 50	> 50	> 50	17	> 50	> 50
2,6-bis(nonyloxy)-1,3,5,7-tetrathia-4-platinaspiro[3.3]heptane	38	> 76	> 76	24	> 76	> 76	30	53	> 76	> 76	> 76	> 76
2,6-bis(propan-2-yloxy)-1,3,5,7-tetrathia-4-platinaspiro[3.3]heptane	10	6	33	3	12	6	7	30	14	10	10	6
2,6-bis(octyloxy)-1,3,5,7-tetrathia-4-platinaspiro[3.3]heptane	30	23	> 83	31	> 83	56	31	83	> 83	56	> 83	> 83
2,6-dipropoxy-1,3,5,7-tetrathia-4-platinaspiro[3.3]heptane	37	7	50	4	21	10	9	49	45	21	38	12
2,6-bis(pentyloxy)-1,3,5,7-tetrathia-4-platinaspiro[3.3]heptane	38	9	66	10	32	19	34	62	31	15	25	16
2,6-bis[(3,3-dimethylbutan-2-yl)oxy]-1,3,5,7-tetrathia-4-platinaspiro[3.3]heptane	15	9	34	7	11	10	9	18	18	9	7	5
